High-throughput results from PubChem.
XiGFP reactiv – activators of inactive X chromosome reactivation, primary screen, imaging, XiGFP fibroblasts, GFP high-content imaging, set 2 | XiGFP mouse fibroblasts, % GFP-positive cells imaging, 3 d; cells co-treated with 5-aza-dC sensitizer; scaled so ellipticine positive control = 100% | activation, % at 7.58 µM | hit rate 0.055% among 360,000 | AID 743238, 2013;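 active means mean normalized replicate activation at least 10% and every replicate at or above 10%; inconclusive means only one of the two criteria met; inactive means mean below 10% and not all replicates reach 10%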;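 further: 0% = median of on-plate neutral control wells and 100% = ellipticine 6 µM median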
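System: 68-5-11 XiGFP fibroblast line | Buffer or medium: DMEM containing 5-aza-dC | Compound: Single point | Times: Compounds 3 days, fix/stain 15 min at room temperature | Benchmarks: Positive control ellipticine, 6 µM final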
F508del corr – F508del CFTR correction, initial screen, CFBE line, single point | activity (quench increase), % at 7.58 µM | hit rate 0.36% among 350,000 | CFBE cells, YFP halide quenching; stimulated with forskolin plus potentiator P3; % fluorescence drop versus neutral controls;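 active means mean added fluorescence quench of at least 8% versus neutral control, with both replicates also reaching 8%; inconclusive means only one of the mean or replicate conditions met; inactive means mean below 8% and not both replicates reaching 8%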;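 further: cells transiently co-express mutant CFTR-F508del with the halide-sensitive YFP; corrector assay measuring rescue of mutant channel to the surface after 24 h compound exposure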
PGC1a acetyl inh – inhibitors of PGC1a acetylation signal, primary screen, cell-based, U2OS, AlphaScreen, inhibitor mode; AlphaScreen anti-acetyl-lysine; with virally co-expressed GCN5 acetyltransferase; inhibition, % at 15.6 µM; hit rate 0.17% among 350,000; AID 651687, 2012;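 active means every replicate shows inhibition of at least 40%; inconclusive means mean inhibition at least 40% but some replicate below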;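 further: 0% = neutral control wells and 100% = positive control wells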
DENV2 CPE – inhibitors of DENV2 cytopathic effect, primary screen, cell-based, plate reader, single concentration; DENV2-infected cells, cytopathic effect rescue; CPE inhibition, % at 9.99 µM; hit rate 1.7% among 350,000; AID 651640, 2012; in the data active means CPE inhibition above about 20%, passing the limit was not always enough; inconclusive means no clear call, values can overlap the other calls; tested in BHK-21 cells;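 further: 0% = median of neutral control wells and 100% = median of positive control wells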
FN deposition inh – inhibitors of fibronectin matrix deposition, primary screen, AH1F cells, Alexa488-fibronectin fluorescence, plate reader; inhibition, % at 12.6 µM; AH1F fibroblasts, overnight; hit rate 0.086% among 350,000; AID 743247, 2014;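 active means mean inhibition across replicates of 30% or more, regardless of how many single replicates reach that level; inconclusive means mean under 30% yet at least half of replicates reach 30%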;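 further: positive control wells lacked labelled fibronectin entirely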
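Schedule: 1 h cell adhesion before compound, then overnight fibronectin incubation; test system: AH1F fibroblast monolayer depositing Alexa488-labelled fibronectin into matrix; quantity: 10000 AH1F cells per well; probe or stimulus: fluorescent fibronectin at 24 nM final; signal: fluorescence, ex 485 nm, em 525 nm; evaluation: percent inhibition as loss of matrix-bound fibronectin fluorescence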
Cneo AK release – Cryptococcus neoformans cell lysis inducers, primary screen, AK release luminescence, single concentration; lysis activity, % at 15 µM; C. neoformans lysis, adenylate kinase release luminescence, 4 h; normalised: neutral wells 0, clomiphene wells 100; hit rate 0.2% among 360,000;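 active means mean lysis activity across replicates of at least 80%, whatever share of replicates individually reach that level; inactive means mean lysis activity below 80%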
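Assay system: Cryptococcus neoformans yeast cells / Dosing: single-point compound dose / Timing: 4 h at 37 °C static, read 1 h later / Measured by: luminescence of released adenylate kinase using an AK detection reagent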
* marks the source's active call; other numbers are inactive results; ? = inconclusive; . = no result shown; ! = a repeat was not active. Hits are enriched below; roughly 1.9% of the tested compounds scored in any of these assays.

SMILES	XiGFP reactiv	F508del corr	PGC1a acetyl inh	DENV2 CPE	FN deposition inh	Cneo AK release
Cc1noc(C)c1NC(=O)Nc1ccc2c(c1)C(=O)N([C@H](C)CO)C[C@H](C)[C@@H](CN(C)Cc1ccc(Cl)c(Cl)c1)OCCCC[C@@H](C)O2	0	1	-2	-17	.	-1
CC(C)CN(CCNC(=O)CN1C(=O)CSc2ccc(S(=O)(=O)N3CCOCC3)cc21)CC(C)C	1	2	.	-2	6	.
C[C@@H]1CN([C@@H](C)CO)C(=O)c2cc(-c3cccnc3)cnc2O[C@@H]1CN(C)C(=O)c1cccc(F)c1	-1	0	-2	5	6	0
O=C(C[C@H]1CC[C@@H]2[C@H](COC[C@H](O)CN2C(=O)c2ccc3c(c2)OCO3)O1)NCCN1CCCC1	0	-1	2	10	18	.
CC(C)NC(=O)N(C)C[C@@H]1Oc2c(N)cccc2C(=O)N(C)C[C@@H]1C	0	.	.	.	5	.
COCC(=O)Nc1ccc2c(c1)[C@H]1C[C@H](CC(=O)NCc3ccc(Cl)cc3)O[C@@H](CO)[C@H]1O2	0	1	-1	.	-4	6
CCC(=O)N1CC2(C1)[C@H](c1ccc(-c3ccccc3C)cc1)[C@H](CO)N2C(=O)CC	0	2	1	-11	1	.
C[C@@H]1CN([C@@H](C)CO)C(=O)Cc2cc(NC(=O)CCCCCC(=O)Nc3ccccc3N)ccc2O[C@H]1CN(C)Cc1ccc(-c2ccccc2)cc1	.	0	10	25*	.	-1
CNC[C@H]1Oc2ccc(N)cc2CC(=O)N(C)C[C@H]1C	0	.	.	.	.	.
CC(C)Oc1ccc(S(=O)(=O)N2CCOCC2)cc1NC(=O)Cc1ccsc1	0	1	-8	42*	-20	7
CCCCc1nc(Cl)c(CO)n1Cc1ccc(-c2ccccc2-c2nnn[nH]2)cc1	0	-2	-4	1	4	3
CCCN1[C@@H]2c3ccc(-c4ccccc4F)c(=O)n3C[C@@H]2[C@@H](CO)[C@@H]1C(=O)NCC	0	2	26	-14	.	-4
COc1ccc(CCN2CC(C(=O)NCCc3cccnc3)CCC2=O)cc1 (stereo not drawn)	0	-1	4	-3	.	-1
Cc1nc2c(OCCC3CCCCC3)cccn2c1N(C)C(=O)CCC1CCCC1	0	-1	7	41*	3	1
COc1ccccc1C#Cc1ccc([C@H]2[C@H](CO)N3CCCCN(C(=O)C4CCCC4)C[C@@H]23)cc1	.	-4	-9	1	.	3
C[C@@H]1CN([C@@H](C)CO)C(=O)c2cc(C#Cc3cccc(F)c3)cnc2O[C@H]1CN(C)C(=O)C1CCCCC1	0	-2	-1	22*!	5	-1
CCC(CO)[n+]1c(C)cc(/C=C2\Sc3ccccc3N2Cc2ccccc2)cc1C (stereo not drawn)	103*	-2	2	.	-13	3
CCCOc1ccc(C(=O)Nc2ccc(S(=O)(=O)N3C[C@@H]4C[C@@H](C3)c3cccc(=O)n3C4)cc2)cc1	.	3	-16	31*	.	0
CCCCNC(=O)C1(C)CCN1C(=O)c1cncc(Br)c1 (stereo not drawn)	0	-1	.	86*	2	0
Cc1cccc(NC(=O)Nc2ccc3c(c2)C(=O)N(C)[C@@H]2CC[C@@H](CC(=O)O)O[C@H]2CO3)c1	0	3	-1	72*	3	0
CCCN1[C@H](C(=O)NCC(F)(F)F)[C@@H](CO)[C@@H]2Cn3c(ccc(-c4ccccc4)c3=O)[C@@H]21	0	-2	-6	92*	.	-2
